The text below walks through data of ChEMBL document CHEMBL1123519, “Chemically stable homocinnamyl analogues of the leukotrienes: synthesis and preliminary biological evaluation” (J Med Chem, 1986).

Calls of active or inactive are those of the source. The rule behind the calls is not given here.

The species entered for assay [1] is Cavia porcellus. Nature of the assay: Compound was evaluated for its activity in vitro with use of isolated guinea pig tracheal spiral strips in the presence (control ). In kind it is functional. The following applies: Trachea. Summed up: (§1)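 Guinea pig tracheal strips held at 2 g resting tension and stabilized 60 min, with bath fluid changed every 15 min. Contraction to carbachol 30 μM, wash, then restabilized 60 min. Cumulative agonist concentration-response curves were run, with responses expressed as % of carbachol maximum. L-cysteine 3 mM or L-serine borate 45 mM was preincubated 30 min. EC50 was derived by linear regression, and significance by paired t test (p<0.05).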

The species named for assay [2] is Cavia porcellus. Nature of the assay: Compound was evaluated for its activity in vitro with use of isolated guinea pig tracheal spiral strips in the presence of L-cysteine (3 mM). Type of assay: functional. Particulars: Trachea. Summed up:
as §1

The species named for assay [3] is Cavia porcellus. Nature of the assay: Compound was evaluated for its activity in vitro with use of isolated guinea pig tracheal spiral strips in the presence of L-serine borate (45 mM). In kind it is functional. Particulars: Trachea. Summed up:
as §1

The species entered for assay [4] is Cavia porcellus. In words: Compound was evaluated for its activity in vitro with use of isolated guinea pig tracheal spiral strips in the presence (control ); Not active. In kind it is functional, Trachea. Summed up: as §1
The species named for assay [5] is Cavia porcellus. In words: Compound was tested for inhibition of LTE4 (8 nM)-induced contraction of isolated guinea pig trachea at 10 mM concentration. The following applies: in the assay text read “10 µM” for “10 mM”. Type of assay: functional. Summed up: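 Isolated guinea pig trachea contracted with LTE4 8 nM. Analogue present in the bath, and inhibition of the LTE4 contraction expressed as percent.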

For assay [6], the species on record is Cavia porcellus. Nature of the assay: Compound was tested for FPL-55712 sensitivity in the absence of metabolic inhibitors; Yes. Type of assay: functional, organism-based. Summed up: (§2)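 Guinea pig tracheal strips at 2 g resting tension, stabilized 60 min, carbachol (30 μM) reference contraction, restabilized 60 min. FPL-55712 10 μM was preincubated 30 min before cumulative agonist curves, without metabolic inhibitors. EC50 values were compared with and without antagonist by Student's paired t test (p<0.05). Kb was obtained by the Furchgott method.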

Assay [7] is filed under the species Cavia porcellus. In words: Compound was tested for FPL-55712 sensitivity in the absence of metabolic inhibitors; No sensitivity. In kind it is functional, organism-based. Summed up:
as §2

One may read the EC50 as the midpoint of the concentration-response curve. In general, Inhibition refers to the share of the control response that was lost under treatment. Read a high Inhibition as a response far below the control.

Molecule `CCCCC/C=C/c1cccc(C/C=C/[C@H](SC[C@H](N)C(=O)NCC(=O)O)[C@H](O)CCCC(=O)O)c1` came in with an EC50 in the assay listed under Cavia porcellus [1] of 13000 nM.
Still for that read-out and setting: for `CCCCCCCc1ccc(C/C=C/[C@H](SCC(N)C(=O)O)[C@H](O)CCCC(=O)O)cc1` (some centres not stated) the value was 1700 nM.
For the molecule `CCCCCCCc1ccc(C/C=C\[C@@H](SC[C@H](N)C(=O)NCC(=O)O)[C@@H](O)CCCC(=O)O)cc1`, the EC50 in the assay listed under Cavia porcellus [1] stood at 2680 nM; in the assay listed under Cavia porcellus [2], 251 nM.
`CCCCCCCc1ccc(C/C=C/[C@H](SCC(NC(=O)CCC(N)C(=O)O)C(=O)NCC(=O)O)[C@H](O)CCCC(=O)O)cc1` (some centres not stated): the 50% effective concentration (EC50) turned out to be 574 nM in the assay filed under Cavia porcellus [1] and 74.5 nM in the assay filed under Cavia porcellus [3].
Turning to `CCCCCCCc1ccccc1C/C=C/[C@H](SC[C@H](N)C(=O)NCC(=O)O)[C@H](O)CCCC(=O)O`, the EC50 in the assay filed under Cavia porcellus [2] worked out at 1870 nM.
Molecule `CCCCCCCc1cccc(C/C=C/[C@H](SCC(N)C(=O)O)[C@H](O)CCCC(=O)O)c1` (some centres not stated) had a concentration giving a half-maximal response (EC50) in the assay filed under Cavia porcellus [1] of 4830 nM.
Take `CCCCCCOc1cccc(C/C=C/[C@H](SC[C@H](N)C(=O)NCC(=O)O)[C@H](O)CCCC(=O)O)c1`: in the assay listed under Cavia porcellus [4], the EC50 entry is reported as “Not Active”. Moreover, the Inhibition in the assay listed under Cavia porcellus [5] came out at 24%.
The like results for `CCCCCCOc1ccccc1C/C=C/[C@H](SC[C@H](N)C(=O)NCC(=O)O)[C@H](O)CCCC(=O)O` were, in that order, “Not Active” and 18%.
In turn, `CCCCCCCc1ccccc1C/C=C/[C@H](SCC(N)C(=O)O)[C@H](O)CCCC(=O)O` (some centres not stated) came in with an Inhibition in the assay filed under Cavia porcellus [5] of 28%.
With `CCCCC/C=C\C\C=C/C=C/C=C/[C@@H](SC[C@H](N)C(=O)NCC(=O)O)[C@@H](O)CCCC(=O)O` [LEUKOTRIENE D4], the EC50 in the assay listed under Cavia porcellus [1] is 3.92 nM; in the assay listed under Cavia porcellus [2], 0.513 nM.
As for `CCCCCCCc1cccc(C/C=C/[C@H](SCC(NC(=O)CCC(N)C(=O)O)C(=O)NCC(=O)O)[C@H](O)CCCC(=O)O)c1` (some centres not stated), the results for the concentration for a half-maximal effect (EC50) in the assay filed under Cavia porcellus [1] and in the assay filed under Cavia porcellus [3] were 1360 nM and 447 nM, respectively.
With `CCCCCCOc1ccc(C/C=C/[C@H](SC[C@H](N)C(=O)NCC(=O)O)[C@H](O)CCCC(=O)O)cc1`, the Sensitivity result in the assay listed under Cavia porcellus [6] was “Active”. The molecule also registered an EC50 in the assay listed under Cavia porcellus [1] of 9100 nM.
In the case of `CCCCCCCc1ccccc1C/C=C/[C@H](SCC(NC(=O)CCC(N)C(=O)O)C(=O)NCC(=O)O)[C@H](O)CCCC(=O)O` (some centres not stated), the EC50 in the assay filed under Cavia porcellus [1] amounted to 18600 nM; in the assay filed under Cavia porcellus [3], 18400 nM.
As to `CCCCC/C=C/c1ccc(C/C=C/[C@H](SCC(NC(=O)CCC(N)C(=O)O)C(=O)NCC(=O)O)[C@H](O)CCCC(=O)O)cc1` (some centres not stated), the EC50 is 3820 nM in the assay listed under Cavia porcellus [1] and 451 nM in the assay filed under Cavia porcellus [3].
For `CCCCCCOc1ccc(C/C=C/[C@H](SCC(NC(=O)CCC(N)C(=O)O)C(=O)NCC(=O)O)[C@H](O)CCCC(=O)O)cc1` (some centres not stated), the values for the EC50 in the assay filed under Cavia porcellus [1] and in the assay listed under Cavia porcellus [3] were 1280 nM and 256 nM, respectively. Moreover, the Sensitivity entry in the assay listed under Cavia porcellus [7] was “No sensitivity”.
For `CCCCCCCc1cccc(C/C=C/[C@H](SC[C@H](N)C(=O)NCC(=O)O)[C@H](O)CCCC(=O)O)c1`, the 50% effective concentration (EC50) in the assay listed under Cavia porcellus [2] stood at 4770 nM.
